Laboratory results published in paper PMC3206162 (The international journal of biochemistry & cell biology, 2011).
Like-named read-outs stand apart in the source and are kept apart here. No end group written: not given here.

Legend:
[1] = tested on: MEC; assay type: cell-based, human; settings: 72 h
[2] = tested on: HUVEC; assay: CytoTox-ONE LDH release cytotoxicity assay on HUVEC; settings: 10μM peptide, 72 h
[3] = tested on: LEC
[4] = tested on: cell apoptosis; settings: cited from earlier work
[5] = tested on: HUVEC; assay type: cell-based, human; settings: 72 h
[6] = tested on: LEC; assay type: cell-based, human; settings: 72 h
[7] = tested on: LEC; assay: RTCA E-plate LEC adhesion assay; assay type: cell-based, human; settings: read-out: IC50 LEC adhesion; cell index at 1 h; 100, 33, 11, 3.7, 1.2μM
Summary of the method: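 LEC seeded at 25,000 cells/well in EGM-2MV medium onto E-plate wells already holding peptide, so the cells dilute the peptide to its final concentration. Plate equilibrated 30 min at room temperature, then loaded into the RTCA system. Cell index analysed at 1 h as the adhesion read-out.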

[8] = tested on: LEC; settings: 20 h
[9] = tested on: MEC; assay: CytoTox-ONE LDH release cytotoxicity assay on MEC; settings: 72 h, complete media control = 100%; for LDH level, MEC: 10μM peptide; for LDH activity compared to the control, MEC: 100μM peptide
[10] = tested on: LEC; assay: CytoTox-ONE LDH release cytotoxicity assay on LEC; settings: 72 h, complete media control = 100%

For LLHISLLLIESRLE [SP5032], the IC50 [1] was 80.1 ± 47.9 µM and the “cytotoxic (LDH) activity, HUVEC” value [2] was “significant cytotoxic activity”.

With LLRISLLLIESWLE [SP5033] the IC50 [1] was 81.1 ± 37.2 µM and the “LDH activity compared to the control, LEC” value [3] was “significant LDH activity”.

For “LLRISLLLIQSWLE [tilted PRL peptide, reference compound]”, the cell apoptosis ([4]; ref Nguyen et al., 2006) is listed as “led to cell apoptosis”.

In the case of LLRLLLLIESWLE [SP5030], the IC50 [1] is reported as 93.2 ± 42.3 µM and the “cytotoxic (LDH) activity, HUVEC” value [2] is reported as “significant cytotoxic activity”.

With LLRSSLILLQGSWF [SP5031] the IC50 [5] was 96.9 ± 34.3 µM, the IC50 [1] was 83.4 ± 21.9 µM and the IC50 [6] was 158 ± 122 µM. For the same molecule, the IC50 [7] was 24.2 µM and the IC50 [8] was 25.1 µM.

For LMRKSQILISSWF [SP5028], the IC50 [5] was 58.2 ± 35.2 µM, the “LDH level, MEC” value [9] was “more than 150%” and the “LDH activity compared to the control, MEC” value [9] was “more than 200%”.

With RLRLLTLQSWLL [SP5001] the IC50 [5] was 50.7 ± 31.8 µM, the IC50 [1] was 52.4 ± 27.8 µM and the “LDH level, MEC” value [9] was “more than 150%”. The “LDH activity compared to the control, MEC” value [9] was “more than 200%” and the “LDH activity compared to the control, LEC” value [10] was “significant LDH activity”.

B1: PRL protein: prolactin (PRL) protein (protein, UniProt P01236 29-227, looked up)
Prolactin: LPICPGGAARCQVTLRDLFDRAVVLSHYIHNLSSEMFSEFDKRYTHGRGFITKAINSCHTSSLATPEDKEQAQQMNQKDFLSLIVSILRSWNEPLYHLVTEVRGMQEAPEAILSKAVEIEEQTKRLLEGMELIVSQVHPETKENEIYPVWSGLPSLQMADEESRLSAYYNLLHCLRRDSHKIDNYLKLLKCRIIHNNNC
For B1, the “apoptosis in a prostate cancer model” value ([4]; prostate cancer model, ref Giuffrida et al., 2010) is listed as “induced apoptosis”.
